Article PMC7383501 (Diabetes, Obesity & Metabolism, 2020)

Legend:
[1] = Single-dose study: serum pharmacokinetics of efpeglenatide; type: in vivo, human; conditions: T2D patients, serum ELISA; for tmax: median (min–max)
Method in brief: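 Single s.c. dose (2–100 μg/kg) in T2D patients. Serum concentration–time data were used to derive tmax, terminal t1/2, observed Cmax, AUC(0–last) and AUC(0–inf). Values are geometric mean (%CV of arithmetic mean); tmax is median (min, max). Dose proportionality was explored on log-transformed Cmax and AUC. The PK set comprised dosed patients with sufficient concentration data.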

[2] = Repeated-dose study: serum pharmacokinetics of efpeglenatide; type: in vivo, human; conditions: mean (SD); for Accumulation ratio: AUC0–τ last dose / AUC0–τ first dose; for PTR (peak‐to‐trough ratio): Cmax/Cmin
Method in brief: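 T2D patients on metformin received s.c. doses weekly (168 h interval, eight injections) or monthly (672 h interval, three injections). PK set, grouped by the most recent treatment received. Accumulation ratio was AUC0–τ of the last dose over AUC0–τ of the first dose. Peak-to-trough ratio was Cmax/Cmin. t1/2 was the terminal elimination half-life.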

patients with T2D [3] = assay: Single-dose study: pharmacodynamics; type: in vivo, human; conditions: single dose 2–8 μg/kg
Method in brief: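 Pharmacodynamics were assessed from 24-hour glucose profiles, including fasting and postprandial plasma glucose, reported as absolute change from baseline. The PD set comprised all treated patients.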

patients with T2D [4] = assay: Repeated-dose study: pharmacodynamics/efficacy; type: in vivo, human
Method in brief: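 Multiple-ascending-dose trial in adults with T2D on stable metformin: s.c. doses weekly (1, 2, 4 mg; 8 weeks) or monthly (8, 12, 16 mg; 9 weeks), placebo 3:1, no titration. Primary endpoint was HbA1c change from baseline to […]. Full analysis set by randomized treatment. LS means came from ANCOVA with cohort as main effect and baseline as covariate. Each dose was tested against placebo within its regimen, two-sided at 5%, unadjusted.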

patients with T2D [5] = assay: Single-dose study: safety and tolerability; type: in vivo, human
Method in brief: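 Single ascending s.c. doses of 2–100 μg/kg or placebo (5:1) were given to T2D patients after a 14-day washout of glucose-lowering drugs. Safety assessments covered AE recording, vital signs, 12-lead ECG, clinical laboratory measures and physical examination. The safety set included all patients receiving any study drug.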

patients with T2D [6] = assay: Repeated-dose study: safety and tolerability; type: in vivo, human
Method in brief: (§1)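 Adults aged 18–65 with T2D on stable metformin for ≥3 months, HbA1c 7–10%. Randomized 3:1 to s.c. test compound or placebo with no titration, in six cohorts of 12. Doses were 1, 2 or 4 mg weekly for 8 weeks, or 8, 12 or 16 mg monthly for 9 weeks; follow-up to week 13. Assessments covered AEs, vital signs, 12-lead ECG, clinical laboratory measures, immunogenicity and physical examination. Analysed in the safety set by treatment actually received.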

[7] = system: anti-efpeglenatide antibodies; assay: Single-dose study: immunogenicity, bridging ELISA; type: in vivo, human; conditions: serum, pre-dose, days 28 and 49, follow-up
Method in brief: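 First-in-patient dose escalation in eight cohorts of six T2D patients: single s.c. injection of 2–100 μg/kg test compound or placebo (5:1). Patients were 18–75 years, BMI 25–40 kg/m², HbA1c 6–10%, with a 14-day washout of glucose-lowering drugs before dosing. Immunogenicity was a secondary objective.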

[8] = system: anti-efpeglenatide antibodies; assay: Repeated-dose study: immunogenicity, bridging ELISA; type: in vivo, human; conditions: the four patients with antibodies at baseline
Method in brief: as §1

GLP‐1 receptor [9] = conditions: in vitro; compared with other GLP‐1RAs; cited from earlier work
GLP‐1 receptor [10] = conditions: in vitro; compared with other GLP‐1RAs; cited from earlier work; remark: listed apart in the source
[11] = single s.c. dose 2 μg/kg, geometric mean (%CV)
[12] = single s.c. dose 4 μg/kg, geometric mean (%CV)
[13] = single s.c. dose 8 μg/kg, geometric mean (%CV)
[14] = single s.c. dose 14 μg/kg, geometric mean (%CV)
[15] = single s.c. dose 20 μg/kg, geometric mean (%CV)
[16] = single s.c. dose 40 μg/kg, geometric mean (%CV)
[17] = single s.c. dose 60 μg/kg, geometric mean (%CV)
[18] = single s.c. dose 100 μg/kg, geometric mean (%CV)

efpeglenatide
AUC(0–last) [1, 11]: 2913 (19) ng h/mL
Cmax [1, 11]: 10.4 (11) ng/mL
tmax ([1]; single s.c. dose 2 μg/kg): 144.00 (72.06–216.76) h
AUC(0–inf) [1, 12]: 9060 (12) ng h/mL
AUC(0–last) [1, 12]: 7911 (12) ng h/mL
Cmax [1, 12]: 25.7 (16) ng/mL
t1/2 [1, 12]: 144 (10) h
tmax ([1]; single s.c. dose 4 μg/kg): 72.06 (72.00–216.80) h
Cmax [1, 13]: 45.1 (5) ng/mL
t1/2 [1, 13]: 147 (19) h
tmax ([1]; single s.c. dose 8 μg/kg): 72.06 (72.00–144.00) h
Cmax [1, 14]: 80.3 (28) ng/mL
t1/2 [1, 14]: 135 (8) h
tmax ([1]; single s.c. dose 14 μg/kg): 144.00 (72.00–216.76) h
Cmax [1, 15]: 102 (6) ng/mL
t1/2 [1, 15]: 147 (6) h
tmax ([1]; single s.c. dose 20 μg/kg): 144.00 (72.00–216.78) h
Cmax [1, 16]: 202 (14) ng/mL
t1/2 [1, 16]: 141 (10) h
tmax ([1]; single s.c. dose 40 μg/kg): 144.00 (72.00–216.78) h
Cmax [1, 17]: 349 (13) ng/mL
t1/2 [1, 17]: 154 (9) h
tmax ([1]; single s.c. dose 60 μg/kg): 72.00 (72.00–144.00) h
Cmax [1, 18]: 643 (12) ng/mL
t1/2 [1, 18]: 180 (12) h
tmax ([1]; single s.c. dose 100 μg/kg): 72.00 (72.00–216.90) h
Accumulation ratio ([2]; 1 mg once weekly s.c., τ 168 h): 3.49 (2.16)
PTR (peak‐to‐trough ratio) ([2]; 1 mg once weekly s.c.): 1.40 (0.49)
Accumulation ratio ([2]; 2 mg once weekly s.c., τ 168 h): 3.51 (0.68)
PTR (peak‐to‐trough ratio) ([2]; 2 mg once weekly s.c.): 1.42 (0.21)
Accumulation ratio ([2]; 4 mg once weekly s.c., τ 168 h): 3.71 (1.87)
PTR (peak‐to‐trough ratio) ([2]; 4 mg once weekly s.c.): 1.32 (0.12)
Accumulation ratio ([2]; 8 mg once monthly s.c., τ 672 h): 1.07 (0.10)
PTR (peak‐to‐trough ratio) ([2]; 8 mg once monthly s.c.): 10.35 (7.28)
PTR (peak‐to‐trough ratio) ([2]; 12 mg once monthly s.c.): 5.86 (1.10)
PTR (peak‐to‐trough ratio) ([2]; 16 mg once monthly s.c.): 12.94 (7.55)
changes in PPG (patients with T2D [3]): No notable changes
reductions in FPG from baseline over 2 weeks (patients with T2D [3]; compared with the higher doses, data not shown): smaller than those observed for the higher doses
LS mean change in HbA1c compared with placebo (patients with T2D [4]; 8 mg once monthly, day 57, P = 0.006): statistically significant LS mean decreases
LS mean change in HbA1c compared with placebo (patients with T2D [4]; 12 mg once monthly, day 57, P = 0.015): statistically significant LS mean decreases
LS mean change in HbA1c compared with placebo (patients with T2D [4]; 16 mg once monthly, day 57): not statistically significant
LS mean change in HbA1c compared with placebo (patients with T2D [4]; all once‐monthly dose groups (8, 12, 16 mg), day 29, P ≤0.047 for all, ANCOVA): significant decreases
LS mean change in HbA1c compared with placebo (patients with T2D [4]; each once‐weekly dose group (1, 2, 4 mg), day 29, P ≤0.003 for all, ANCOVA): Significant decreases
LS mean change in HbA1c compared with placebo (patients with T2D [4]; each once‐weekly dose group (1, 2, 4 mg), day 57, P ≤0.021 for all, ANCOVA): Significant decreases
deaths or serious AEs (patients with T2D [5]): no deaths or serious AEs
arrhythmia or ECG changes due to QTc prolongation or conduction disorders (patients with T2D [5]; 12‐lead ECG): no signs of arrhythmia or ECG changes
hypoglycaemia or pancreatitis reported as AEs (patients with T2D [5]; any treatment group): No incidences
dose-escalation stopping criteria (patients with T2D [6]; 16 mg once monthly cohort, more than three patients with moderate vomiting): reached the predefined stopping criteria for dose escalation
pancreatic injury (patients with T2D [6]; any patient receiving efpeglenatide, repeated-dose study): no cases of pancreatic injury
haematological, serum chemistry or urine analysis variables (patients with T2D [6]; any treatment group, repeated-dose study): no significant change from baseline
development of anti‐efpeglenatide antibodies [7]: No patient
treatment‐emergent or treatment‐induced antibodies [8]: none
dissociation from the GLP‐1 receptor (GLP‐1 receptor [9]): faster dissociation
receptor internalization (GLP‐1 receptor [10]): reduced receptor internalization
